Reference: ChEMBL document CHEMBL1152552, “Death receptor 5 promoter-enhancing compounds isolated from Catimbium speciosum and their enhancement effect on TRAIL-induced apoptosis” (Bioorg Med Chem, 2009)
Active and inactive are the calls of the source. The rule behind the calls is not given here.

Experiments:
[1] = tested on: DLD-1; assay: Decrease in Bcl-xL mRNA expression in human DLD1 cells co-transfected with Sac1 cells at 9.3 uM after 24 hrs by RT-PCR analysis; format: functional, cell-based
[2] = tested on: DLD-1; assay: Induction of apoptosis in TRAIL-resistant human DLD1 cells assessed as accumulation in sub-G1 phase at 9.3 uM after 24 hrs using annexin-V-FITC/propidium iodide staining by flow cytometry in presence of TRAIL; format: functional
[3] = tested on: DLD-1; assay: Induction of apoptosis in TRAIL-resistant human DLD1 cells assessed as late apoptotic cells at 9.3 uM after 24 hrs using annexin-V-FITC/propidium iodide staining by flow cytometry in presence of TRAIL; format: functional
[4] = tested on: DLD-1; assay: Induction of DR5 gene expression in human DLD1 cells co-transfected with Sac1 cells at 18.5 uM after 24 hrs by RT-PCR analysis
[5] = tested on: DLD-1; assay: Induction of apoptosis in TRAIL-resistant human DLD1 cells assessed as accumulation in sub-G1 phase at 18.5 uM after 24 hrs using annexin-V-FITC/propidium iodide staining by flow cytometry in presence of TRAIL; format: functional
[6] = tested on: DLD-1; assay: Induction of apoptosis in TRAIL-resistant human DLD1 cells assessed as accumulation in sub-G1 phase at 18.5 uM after 24 hrs using annexin-V-FITC/propidium iodide staining by flow cytometry in presence of TRAIL/z-IETD-fmk caspase 8 inhibitor; format: functional, cell-based
Outline: (§1)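 DLD1/TR cells incubated 24 h with 18.5 uM test agent and 100 ng/mL TRAIL, plus either caspase-8 inhibitor z-IETD-fmk at 25 uM or caspase-9 inhibitor z-LEHD-fmk at 20 uM. Ethanol-fixed, PI/RNase stained, sub-G1 fraction read by flow cytometry (at least 20,000 events). Run in triplicate.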

[7] = tested on: DLD-1; assay: Induction of apoptosis in TRAIL-resistant human DLD1 cells assessed as late apoptotic cells at 18.5 uM after 24 hrs using annexin-V-FITC/propidium iodide staining by flow cytometry in presence of TRAIL; format: functional
[8] = tested on: DLD-1; assay: Induction of apoptosis in TRAIL-resistant human DLD1 cells assessed as accumulation in sub-G1 phase after 24 hrs using annexin-V-FITC/propidium iodide staining by flow cytometry; format: functional
[9] = tested on: DLD-1; assay: Decrease in Bcl-xL protein expression in human DLD1 cells co-transfected with Sac1 cells after 24 hrs by Western blot analysis; format: functional, cell-based
Outline: (§2)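 Lysates of DLD1/TR cells treated 24 h (procaspase-8 after combined TRAIL exposure). Equal protein resolved by SDS-PAGE: 15% for Bcl-xL, 12.5% for DR5, 10% for caspase-8. Transferred to PVDF and probed 1 h at room temperature with primary antibody, then HRP secondary 1 h. Chemiluminescent detection with β-actin as loading control.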

[10] = tested on: DLD-1; assay: Induction of apoptosis in TRAIL-resistant human DLD1 cells assessed as accumulation in sub-G1 phase at 18.5 uM after 24 hrs using annexin-V-FITC/propidium iodide staining by flow cytometry in presence of TRAIL/caspase 9 inhibitor; format: functional, cell-based; outline: as §1
[11] = tested on: DLD-1; assay: Decrease in procaspase 8 in TRAIL-resistant human DLD1 cells co-transfected with Sac1 cells at 18.5 uM by Western blot analysis in presence of TRAIL; format: functional, cell-based; outline: as §2
[12] = tested on: AGS; assay: Induction of apoptosis in TRAIL-resistant human AGS cells assessed as early apoptotic cells at 18.5 uM after 24 hrs using annexin-V-FITC/propidium iodide staining by flow cytometry in presence of TRAIL; format: functional
[13] = tested on: AGS; assay: Induction of apoptosis in TRAIL-resistant human AGS cells assessed as late apoptotic cells at 9.3 uM after 24 hrs using annexin-V-FITC/propidium iodide staining by flow cytometry in presence of TRAIL; format: functional
[14] = tested on: DLD-1; assay: Induction of DR5 gene expression in human DLD1 cells co-transfected with Sac1 cells at 9.3 uM after 24 hrs by RT-PCR analysis; format: functional
[15] = tested on: AGS; assay: Induction of apoptosis in TRAIL-resistant human AGS cells assessed as early apoptotic cells at 9.3 uM after 24 hrs using annexin-V-FITC/propidium iodide staining by flow cytometry in presence of TRAIL; format: functional
[16] = tested on: DLD-1; assay: Induction of DR4 gene expression in human DLD1 cells co-transfected with Sac1 cells after 24 hrs by RT-PCR analysis; format: functional, cell-based
[17] = molecular target: Tumor necrosis factor receptor superfamily member 10B (Homo sapiens) (UniProt O14763); assay: Induction of DR5 receptor promotor activity in human DLD1 cells co-transfected with Sac1 cells at 18.5 uM after 24 hrs by luciferase assay; format: cell-based
[18] = tested on: DLD-1; assay: Cytotoxicity against human DLD1 cells co-transfected with Sac1 after 24 hrs; format: functional, cell-based; details: DLD-1, 24 h
[19] = tested on: DLD-1; assay: Induction of apoptosis in TRAIL-resistant human DLD1 cells assessed as early apoptotic cells at 18.5 uM after 24 hrs using annexin-V-FITC/propidium iodide staining by flow cytometry in presence of TRAIL; format: functional
[20] = tested on: DLD-1; assay: Induction of DR5 protein expression in human DLD1 cells co-transfected with Sac1 cells after 24 hrs by Western blot analysis; format: functional, cell-based; outline: as §2
[21] = tested on: DLD-1; assay: Induction of apoptosis in TRAIL-resistant human DLD1 cells assessed as accumulation in sub-G1 phase at 18.5 uM after 24 hrs using annexin-V-FITC/propidium iodide staining by flow cytometry in presence of TRAIL/human recombinant DR5/Fc chimera protein; format: functional, cell-based
Outline: (§3)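 DLD1/TR cells incubated 24 h with 18.5 uM test agent and 100 ng/mL TRAIL, plus 2.5 ug/mL human recombinant DR5/Fc or DR4/Fc chimera. Ethanol-fixed, PI/RNase stained, sub-G1 fraction read by flow cytometry (at least 20,000 events). Run in triplicate.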

[22] = tested on: DLD-1; assay: Increase in CHOP mRNA expression in human DLD1 cells co-transfected with Sac1 cells; format: functional, cell-based
[23] = tested on: DLD-1; assay: Activation of caspase 3 in TRAIL-resistant human DLD1 cells co-transfected with Sac1 cells by luminescent assay in presence of TRAIL; format: functional, cell-based
Outline: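 Cells exposed 24 h to 4.6, 9.3 or 18.5 uM test agent and/or 100 ng/mL TRAIL, harvested and lysed. Lysate incubated with luminogenic z-DEVD-aminoluciferin substrate (Caspase-Glo 3/7) for 1 h at room temperature; luminescence read on a luminometer.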

[24] = tested on: DLD-1; assay: Decrease in Bcl-xL mRNA expression in human DLD1 cells co-transfected with Sac1 cells at 18.5 uM after 24 hrs by RT-PCR analysis; format: functional, cell-based
[25] = tested on: DLD-1; assay: Induction of apoptosis in TRAIL-resistant human DLD1 cells assessed as accumulation in sub-G1 phase at 18.5 uM after 24 hrs using annexin-V-FITC/propidium iodide staining by flow cytometry in presence of TRAIL/human recombinant DR4/Fc chimera protein; format: functional, cell-based; outline: as §3
[26] = tested on: AGS; assay: Induction of apoptosis in TRAIL-resistant human AGS cells assessed as late apoptotic cells at 18.5 uM after 24 hrs using annexin-V-FITC/propidium iodide staining by flow cytometry in presence of TRAIL; format: functional
[27] = tested on: DLD-1; assay: Induction of apoptosis in TRAIL-resistant human DLD1 cells assessed as early apoptotic cells at 9.3 uM after 24 hrs using annexin-V-FITC/propidium iodide staining by flow cytometry in presence of TRAIL; format: functional
[28] = molecular target: Tumor necrosis factor receptor superfamily member 10B (Homo sapiens) (UniProt O14763); assay: Induction of DR5 receptor promotor activity in human DLD1 cells co-transfected with Sac1 at 43.9 uM after 24 hrs by luciferase assay; format: cell-based; details: DLD-1
[29] = molecular target: Tumor necrosis factor receptor superfamily member 10B (Homo sapiens) (UniProt O14763); assay: Induction of DR5 receptor promotor activity in human DLD1 cells co-transfected with Sac1 at 39 uM after 24 hrs by luciferase assay; format: cell-based; details: DLD-1

Tumor necrosis factor receptor superfamily member 10B (Homo sapiens), sequence (O14763 whole entry): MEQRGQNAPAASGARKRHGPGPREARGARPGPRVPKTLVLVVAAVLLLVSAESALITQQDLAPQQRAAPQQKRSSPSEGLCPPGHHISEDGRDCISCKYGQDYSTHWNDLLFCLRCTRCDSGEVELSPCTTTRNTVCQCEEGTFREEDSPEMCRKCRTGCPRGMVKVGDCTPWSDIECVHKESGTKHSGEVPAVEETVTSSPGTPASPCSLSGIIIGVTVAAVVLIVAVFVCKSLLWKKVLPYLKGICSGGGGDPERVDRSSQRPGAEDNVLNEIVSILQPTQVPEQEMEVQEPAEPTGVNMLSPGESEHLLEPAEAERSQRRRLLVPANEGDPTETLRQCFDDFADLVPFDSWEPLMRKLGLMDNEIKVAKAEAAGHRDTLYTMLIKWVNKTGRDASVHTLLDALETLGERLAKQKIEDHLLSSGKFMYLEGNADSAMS

COc1cc(O)cc(O)c1C(=O)/C=C/c1ccccc1 [CARDAMOMIN]
Activity [1]: Active | Activity [2]: 41.9% | Activity [3]: 14.3% | fold change (FC) [4]: 4.1 | Activity [5]: 55.8% | Activity [6]: inactive | Activity [7]: 20.5% | Activity [8]: 15.5% | Activity [9]: Dose-dependent effect | Activity [10]: inactive | Activity [11]: Active | Activity [12]: 30.2% | Activity [13]: 3% | fold change (FC) [14]: 2 | Activity [15]: 15% | Activity [16]: Dose-dependent effect | fold change (FC) [17]: 4.1 | IC50 [18]: 41.8 µM | Activity [19]: 26.7% | Activity [20]: Dose-dependent effect | Activity [21]: Active | Activity [22]: Dose-dependent effect | Activity [23]: Dose-dependent effect | Activity [24]: Active | Activity [25]: inactive | Activity [26]: 5% | Activity [27]: 14.1%

COc1cc(/C=C/c2ccccc2)oc(=O)c1
fold change (FC) [28]: 2.5

O=C1C[C@@H](c2ccccc2)Oc2cc(O)cc(O)c21
fold change (FC) [29]: 2.5
